# Source: ChEMBL document CHEMBL1131013, “Synthesis and evaluation of analogues of the partial agonist 6-(propyloxy)-4-(methoxymethyl)-beta-carboline-3-carboxylic acid ethyl ester (6-PBC) and the full agonist 6-(benzyloxy)-4-(methoxymethyl)-beta-carboline-3-carboxylic acid ethyl ester (Zk 93423) at wild type and recombinant GABAA receptors” (J Med Chem, 1998)
# Key:
# [1] = target: GABA-A receptor; alpha-6/beta-3/gamma-2 (Homo sapiens, UniProt P18507+P28472+Q16445); assay: Binding affinity measured using LtK- cell membranes expressing Gamma-aminobutyric acid A receptor alpha-6-beta-3-gamma-2
# Chain of GABA-A receptor; alpha-6/beta-3/gamma-2 (Q16445 whole entry, one chain of several): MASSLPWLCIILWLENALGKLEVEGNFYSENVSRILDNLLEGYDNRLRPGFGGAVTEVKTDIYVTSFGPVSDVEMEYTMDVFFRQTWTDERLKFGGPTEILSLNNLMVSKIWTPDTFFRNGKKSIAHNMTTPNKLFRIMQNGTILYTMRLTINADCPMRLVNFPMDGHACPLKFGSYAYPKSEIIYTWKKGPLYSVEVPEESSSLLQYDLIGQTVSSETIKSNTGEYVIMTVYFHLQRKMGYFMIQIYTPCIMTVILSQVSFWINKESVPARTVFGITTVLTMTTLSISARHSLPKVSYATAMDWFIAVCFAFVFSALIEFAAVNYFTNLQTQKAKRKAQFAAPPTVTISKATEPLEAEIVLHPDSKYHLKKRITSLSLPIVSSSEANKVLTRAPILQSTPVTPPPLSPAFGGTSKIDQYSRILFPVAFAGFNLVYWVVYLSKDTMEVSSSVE
# How it was run: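 Ltk- cells expressing human α6β3γ2, scraped into PBS and resuspended in 10 mM KH2PO4/100 mM KCl pH 7.4. 1 h at 4 °C to equilibrium, filtration, scintillation counting.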
# [2] = target: GABA-A receptor; anion channel; assay: Displacement of [3H]flunitrazepam from GABA-A Benzodiazepine receptor of rat brain cortical membranes; format: cell membranes, Membrane
# How it was run: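 Rat cerebral cortex homogenized in 50 mM Tris-citrate, pH 7.4, and washed by centrifugation (20000g). […] Nonspecific binding with 10 μM Ro15-1788. Ended by vacuum filtration. IC50 estimated from at least six inhibitor concentrations; mean ± SEM of at least three determinations.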
# [3] = target: T1, GABA-A receptor; alpha-3/beta-3/gamma-2 (Homo sapiens, UniProt P18507+P28472+P34903); assay: Binding affinity measured using LtK- cell membranes expressing GABA alpha-3-beta-3-gamma-2 receptor
# T1 sequence (P18507 whole entry): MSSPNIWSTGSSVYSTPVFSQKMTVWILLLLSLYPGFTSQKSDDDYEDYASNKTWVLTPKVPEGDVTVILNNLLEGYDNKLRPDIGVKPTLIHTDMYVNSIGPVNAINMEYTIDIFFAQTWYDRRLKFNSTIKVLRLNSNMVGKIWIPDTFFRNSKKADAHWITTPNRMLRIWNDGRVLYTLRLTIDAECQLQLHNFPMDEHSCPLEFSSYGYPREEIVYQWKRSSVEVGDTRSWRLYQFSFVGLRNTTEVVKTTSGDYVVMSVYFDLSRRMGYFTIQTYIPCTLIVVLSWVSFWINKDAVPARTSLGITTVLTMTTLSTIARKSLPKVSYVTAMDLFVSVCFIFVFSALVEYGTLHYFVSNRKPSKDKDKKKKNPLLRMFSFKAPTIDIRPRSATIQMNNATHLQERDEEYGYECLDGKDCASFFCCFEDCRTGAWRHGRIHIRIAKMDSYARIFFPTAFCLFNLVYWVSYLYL
# T1 sequence (P28472 whole entry): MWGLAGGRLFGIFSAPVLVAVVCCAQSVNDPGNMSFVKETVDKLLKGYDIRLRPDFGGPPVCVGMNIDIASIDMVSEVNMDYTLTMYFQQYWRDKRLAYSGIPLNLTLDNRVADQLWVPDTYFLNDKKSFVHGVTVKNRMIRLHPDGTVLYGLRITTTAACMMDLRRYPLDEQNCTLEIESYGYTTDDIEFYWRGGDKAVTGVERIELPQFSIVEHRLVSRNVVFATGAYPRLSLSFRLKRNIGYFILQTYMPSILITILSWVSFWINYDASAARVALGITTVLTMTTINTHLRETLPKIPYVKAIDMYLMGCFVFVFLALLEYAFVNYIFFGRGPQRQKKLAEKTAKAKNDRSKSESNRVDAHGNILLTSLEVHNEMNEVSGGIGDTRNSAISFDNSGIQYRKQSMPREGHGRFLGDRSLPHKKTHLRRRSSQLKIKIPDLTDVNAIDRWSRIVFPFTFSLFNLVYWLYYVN
# T1 sequence (P34903 whole entry): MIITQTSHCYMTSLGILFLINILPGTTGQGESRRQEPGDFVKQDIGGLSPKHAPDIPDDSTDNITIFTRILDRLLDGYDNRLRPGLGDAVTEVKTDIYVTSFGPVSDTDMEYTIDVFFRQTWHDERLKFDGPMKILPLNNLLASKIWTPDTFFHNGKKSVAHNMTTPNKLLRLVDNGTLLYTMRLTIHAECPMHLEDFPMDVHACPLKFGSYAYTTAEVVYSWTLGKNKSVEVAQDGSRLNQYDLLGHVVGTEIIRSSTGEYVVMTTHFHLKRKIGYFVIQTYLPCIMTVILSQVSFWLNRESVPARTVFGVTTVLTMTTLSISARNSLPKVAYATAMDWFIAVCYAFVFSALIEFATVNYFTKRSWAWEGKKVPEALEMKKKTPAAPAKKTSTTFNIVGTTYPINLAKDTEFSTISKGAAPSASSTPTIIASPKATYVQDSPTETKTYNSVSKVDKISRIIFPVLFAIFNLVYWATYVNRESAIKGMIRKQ
# [4] = target: T2, GABA-A receptor; alpha-2/beta-3/gamma-2 (Homo sapiens, UniProt P18507+P28472+P47869); assay: Binding affinity measured using LtK- cell membranes expressing GABA alpha-2-beta-3-gamma-2 receptor
# T2 sequence (P18507 whole entry): T1 sequence (P18507 whole entry)
# T2 sequence (P28472 whole entry): T1 sequence (P28472 whole entry)
# T2 sequence (P47869 whole entry): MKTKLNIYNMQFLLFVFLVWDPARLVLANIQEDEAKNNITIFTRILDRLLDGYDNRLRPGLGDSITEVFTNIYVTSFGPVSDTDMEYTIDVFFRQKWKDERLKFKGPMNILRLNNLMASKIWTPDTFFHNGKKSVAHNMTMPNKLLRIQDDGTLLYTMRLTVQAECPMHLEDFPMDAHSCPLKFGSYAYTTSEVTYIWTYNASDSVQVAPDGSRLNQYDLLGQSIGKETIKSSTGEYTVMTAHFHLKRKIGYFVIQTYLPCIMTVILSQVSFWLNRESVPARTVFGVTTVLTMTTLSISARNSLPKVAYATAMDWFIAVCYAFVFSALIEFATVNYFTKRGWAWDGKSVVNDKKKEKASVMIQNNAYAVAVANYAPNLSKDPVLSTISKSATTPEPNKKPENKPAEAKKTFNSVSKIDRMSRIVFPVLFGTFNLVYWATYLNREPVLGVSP
# [5] = target: T3, GABA-A receptor; alpha-5/beta-3/gamma-2 (Homo sapiens, UniProt P18507+P28472+P31644); assay: Binding affinity measured using LtK- cell membranes expressing Gamma-aminobutyric acid A receptor alpha-5-beta-3-gamma-2
# T3 sequence (P18507 whole entry): T1 sequence (P18507 whole entry)
# T3 sequence (P28472 whole entry): T1 sequence (P28472 whole entry)
# T3 sequence (P31644 whole entry): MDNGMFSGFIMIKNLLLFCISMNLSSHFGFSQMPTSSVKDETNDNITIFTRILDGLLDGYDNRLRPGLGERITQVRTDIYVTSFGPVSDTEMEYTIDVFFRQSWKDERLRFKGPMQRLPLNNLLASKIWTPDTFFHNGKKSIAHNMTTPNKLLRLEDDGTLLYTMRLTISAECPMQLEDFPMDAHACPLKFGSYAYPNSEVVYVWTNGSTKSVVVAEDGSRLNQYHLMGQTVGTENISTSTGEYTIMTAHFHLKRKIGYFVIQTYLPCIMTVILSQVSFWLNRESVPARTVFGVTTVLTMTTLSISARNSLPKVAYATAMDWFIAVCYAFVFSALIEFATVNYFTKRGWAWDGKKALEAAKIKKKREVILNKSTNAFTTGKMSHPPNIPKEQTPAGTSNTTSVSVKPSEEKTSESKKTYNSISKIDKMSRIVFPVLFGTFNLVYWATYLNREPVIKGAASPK
# [6] = target: T4, GABA-A receptor; alpha-1/beta-3/gamma-2 (Homo sapiens, UniProt P14867+P18507+P28472); assay: Binding affinity measured using LtK- cell membranes expressing GABA alpha-1-beta-3-gamma-2 receptor
# T4 sequence (P14867 whole entry): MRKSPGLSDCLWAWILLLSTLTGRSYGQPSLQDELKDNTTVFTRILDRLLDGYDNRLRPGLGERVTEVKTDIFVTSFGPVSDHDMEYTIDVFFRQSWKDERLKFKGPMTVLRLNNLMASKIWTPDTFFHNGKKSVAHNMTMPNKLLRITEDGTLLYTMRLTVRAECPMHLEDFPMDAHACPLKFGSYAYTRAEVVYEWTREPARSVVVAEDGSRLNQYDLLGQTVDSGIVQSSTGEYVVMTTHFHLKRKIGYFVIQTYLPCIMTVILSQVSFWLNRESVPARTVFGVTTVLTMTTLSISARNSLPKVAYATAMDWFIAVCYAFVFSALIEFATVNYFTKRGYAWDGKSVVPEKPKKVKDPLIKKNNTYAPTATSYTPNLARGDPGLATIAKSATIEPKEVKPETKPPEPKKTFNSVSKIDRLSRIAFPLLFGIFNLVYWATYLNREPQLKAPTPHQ
# T4 sequence (P18507 whole entry): T1 sequence (P18507 whole entry)
# T4 sequence (P28472 whole entry): T1 sequence (P28472 whole entry)
# [7] = target: T3, GABA-A receptor; alpha-5/beta-3/gamma-2; assay: Binding affinity for GABA-A alpha-5-beta-3-gamma-2 receptor expressed in L (tk-) cells; format: cell-based
# How it was run: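 Competition binding against [3H]Ro15-1788 (1-2 nM final) on human GABAA receptors expressed in Ltk- cells, scraped into PBS and resuspended in 10 mM KH2PO4/100 mM KCl pH 7.4. Incubated to equilibrium 1 h at 4 °C, filtered, scintillation counted.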
# [8] = target: T2, GABA-A receptor; alpha-2/beta-3/gamma-2; assay: Binding affinity for GABA-A alpha-2-beta-3-gamma-2 receptor expressed in L(tk-) cells; format: cell-based
# How it was run: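 Competition binding on Ltk- cells expressing human α2β3γ2 GABAA receptors. Cells were scraped into PBS, centrifuged at 3000g and resuspended in phosphate buffer (10 mM KH2PO4, 100 mM KCl, pH 7.4 at 4 °C). Radioligand was [3H]Ro15-1788 at 1–2 nM, with test compound at 10^-9–10^-5 M. Nonspecific binding was defined by 10^-5 M diazepam. Incubation ran 1 h at 4 °C to equilibrium, followed by filtration and scintillation counting.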
Compound,Ki [1],IC50 [2],Ki [3],Ki [4],Ki [5],Ki [6],Ki [7],Ki [8]
CCOC(=O)c1[nH]cc2nc3ccc(OC)cc3c-2c1COC,> 10000 nM,1 nM,1.72 nM,1.19 nM,4 nM,0.14 nM,–,–
CCCCCCCCOc1ccc2[nH]c3cnc(C(=O)OCC)c(CC)c3c2c1,> 30000 nM,> 1000 nM,35000 nM,29700 nM,–,–,12700 nM,–
CCOc1cc2c(cn1)[nH]c1ccccc12,> 1000 nM,–,–,–,868 nM,6.43 nM,–,25.1 nM
COCc1c(N=C=S)[nH]cc2nc3ccc(OCc4ccccc4)cc3c1-2,> 10000 nM,40 nM,58.8 nM,82.6 nM,159 nM,25 nM,–,–
CCCCCCCCOc1ccc2[nH]c3cnc(C(=O)OCC)c(COC)c3c2c1,> 3000 nM,330 nM,> 3000 nM,> 3000 nM,> 3000 nM,> 1000 nM,–,–
CCCCCCCCOc1ccc2c(c1)c1c(COC)c(C(=O)OCC)ncc1n2C,> 3000 nM,> 1000 nM,> 3000 nM,> 3000 nM,> 3000 nM,> 3000 nM,–,–
CCCOc1ccc2[nH]c3cnc(N)c(COC)c3c2c1,> 3000 nM,697 nM,700 nM,540 nM,380 nM,45 nM,–,–
CCOC(=O)c1[nH]cc2nc3ccc(OCc4cccc5ccccc45)cc3c-2c1CC,> 10000 nM,13.9 nM,300 nM,291 nM,270 nM,183 nM,–,–
